GPR7 antagonist: GPR7 receptor antagonists, primary screen, cell-based, fluorescence, single concentration; GPR7-expressing cells, fluorescence antagonist assay; 290,000 compounds, 1.1% hits; AID 1861, 2009; inhibition, % at 4.4 µM; in the data active = inhibition above about 16%, passing the limit was not always enough;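 note: cells stimulated with the agonist NPW; 0% = agonist with vehicle and 100% = vehicle without agonist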
Target sequence (P48145 whole entry, looked up): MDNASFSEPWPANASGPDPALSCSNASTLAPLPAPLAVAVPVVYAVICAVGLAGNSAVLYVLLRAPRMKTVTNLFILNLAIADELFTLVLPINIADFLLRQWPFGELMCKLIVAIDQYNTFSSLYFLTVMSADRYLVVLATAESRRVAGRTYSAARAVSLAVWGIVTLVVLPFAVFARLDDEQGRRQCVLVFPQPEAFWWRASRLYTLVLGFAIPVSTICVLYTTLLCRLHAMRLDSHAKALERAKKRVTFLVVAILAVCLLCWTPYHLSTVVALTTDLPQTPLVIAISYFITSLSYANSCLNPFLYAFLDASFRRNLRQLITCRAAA
OX1R antag-1: OX1R (HCRTR1) antagonists, primary screen, fluorescence, CHO/OX1R cells, Fluo-8 calcium, orexin A | Fluo-8 calcium fluorescence | inhibition, % at 5 µM | 330,000 compounds, 0.43% hits | AID 434989, 2010;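 active = inhibition above its plate's threshold, mean inhibition of all tested compounds on the plate plus 3 SD, cut at about 37% in these data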;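 note: 0% = orexin A challenge wells and 100% = SB-334867-A antagonist wells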
TAAR1 antagonist: human TAAR1 antagonists, primary screen, Fluo-8 calcium fluorescence, CHO RD-HGA16 cells | Trace amine-associated receptor 1 (Homo sapiens), Q96RJ0 | antagonist | inhibition, % at 3 µM | 360,000 compounds, 1.5% hits | AID 624466, 2012;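 active = inhibition above a per-plate cutoff, the mean inhibition of test compounds on that plate plus 3 SD, cut at about 49% in these data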;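 note: 0% = DMSO plus EC80 beta-PEA response and 100% = DMSO alone without agonist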
Target sequence (Q96RJ0 whole entry, looked up): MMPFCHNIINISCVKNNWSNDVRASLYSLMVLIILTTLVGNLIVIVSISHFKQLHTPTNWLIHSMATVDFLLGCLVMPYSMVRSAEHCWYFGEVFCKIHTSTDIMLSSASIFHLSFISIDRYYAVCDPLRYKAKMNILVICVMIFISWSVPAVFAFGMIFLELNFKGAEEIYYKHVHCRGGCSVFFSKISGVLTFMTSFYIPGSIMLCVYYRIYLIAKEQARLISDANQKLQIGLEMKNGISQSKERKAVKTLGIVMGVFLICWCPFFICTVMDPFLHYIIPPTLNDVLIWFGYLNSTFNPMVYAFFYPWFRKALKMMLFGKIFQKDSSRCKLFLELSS
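test system = CHO RD-HGA16 cells bearing hTAAR1 | replication = singlicate | controls = DMSO-only wells and EC80 β-PEA-stimulated wells | reagent = EC80 β-phenethylamine stimulus | read-out basis = percent inhibition of PEA-evoked calcium signal, max/basal emission ratio | schedule = seeding 17-24 h prior, 75-min 37 °C, 30-min RT dye loading | signal = kinetic Fluo-8 calcium fluorescence measurement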
CHO parental Ca: ATP-evoked calcium signal inhibitors, parental CHO, primary screen, counter-screen for OX1R antagonist project, cell-based, fluorescence, Fluo-8 calcium dye; 330,000 compounds, 0.63% hits; parental CHO-K1, ATP-induced calcium, Fluo-8 fluorescence; inhibition, % at 5.6 µM;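 active = inhibition above that plate's mean sample inhibition plus 3 SD, cut at about 26% in these data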;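 note: 0% = ATP-challenged DMSO wells and 100% = DMSO wells without ATP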
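Test system: untransfected parental CHO cell line. Compound: one dose, 5.6 µM nominal. Detection: intracellular calcium via Fluo-8 no-wash fluorescent dye. Measure: % inhibition. Benchmarks: ATP-challenged DMSO wells low, unchallenged DMSO wells high.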
TAAR1 agonist: human TAAR1 agonists, primary screen, Fluo-8 calcium fluorescence, CHO RD-HGA16 cells. 360,000 compounds, 0.99% hits. Trace amine-associated receptor 1 (Homo sapiens), Q96RJ0. vehicle wells 0%, saturating PEA agonist 100%. AID 624467, 2012. activation, % at 3 µM;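 active = activation above the mean activation of all test compounds in the run plus 3 SD, cut at about 38% in these data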
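test system = CHO RD-HGA16 cells carrying human TAAR1 plus Gα16 | schedule = 17-24 h seeding, 75 min 37 °C dye, 30 min RT | compound dosing = 3 µM single concentration | control set = DMSO and PEA EC100 | replicates = n 1 | signal = Fluo-8 fluorescence, 5 s baseline then 140 s kinetic read | measure = percent activation vs PEA EC100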
OX1R antag-2: antagonists of human orexin 1 receptor (OX1R). OX1R-expressing cells, FRET antagonist read-out. inhibition, % at 6.6 µM. 330,000 compounds, 1.8% hits; in the data active = inhibition mostly above about 38%, no sharp cut-off; inactive = mostly below about 40%;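 note: 0% = agonist challenge alone and 100% = reference antagonist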
* hit, by the source's call. Sampled rows, rich in hits. Any-hit rate of the full collection: about 4.6%.

Results for Cn1cnc([N+](=O)[O-])c1Sc1nnc(-c2ccccc2)c(-c2ccccc2)n1 ?
TAAR1 antagonist: -1; TAAR1 agonist: 5

How did COc1ccc(-c2cc(C(=O)Nc3cc(OC)cc(C(=O)Nc4cccc(C(F)(F)F)c4)c3)[nH]n2)cc1 do in these assays?
OX1R antag-1: 22; TAAR1 antagonist: 55*; CHO parental Ca: 32*; TAAR1 agonist: 10; OX1R antag-2: 20

What do the screens show for `COc1ccc(OC)c2sc(N3CCN(C(=O)c4ccc([N+](=O)[O-])s4)CC3)nc12`?
OX1R antag-1: 1; TAAR1 antagonist: 21; CHO parental Ca: 4; TAAR1 agonist: 6; OX1R antag-2: 46*

What do the screens show for `Nc1ncncc1-c1ccc([N+](=O)[O-])cc1`?
GPR7 antagonist: 19; OX1R antag-1: 0; TAAR1 antagonist: -15; CHO parental Ca: -2; TAAR1 agonist: 1; OX1R antag-2: 63*

Results for O=C(c1ccc2c(c1)C(=O)NC2=O)c1ccc2c(c1)C(=O)NC2=O ?
TAAR1 antagonist: 5; TAAR1 agonist: 5

How did CCC1CCCCN1S(=O)(=O)c1ccc(S(=O)(=O)N(Cc2cccs2)C2CC2)cc1 (stereo not given) do in these assays?
GPR7 antagonist: 8; OX1R antag-1: 54*; TAAR1 antagonist: -9; CHO parental Ca: 25; TAAR1 agonist: 1; OX1R antag-2: 29

Results for CN(C)CCCN(C(=O)c1ccc(C(=O)c2ccccc2)cc1)c1nc2ccc(F)cc2s1 ?
GPR7 antagonist: 12; OX1R antag-1: -5; TAAR1 antagonist: 11; CHO parental Ca: 0; TAAR1 agonist: 34; OX1R antag-2: 10

Results for O=C(Nc1ccc(Br)cc1)c1cccc(N2C(=O)C3C4CCC(C4)C3C2=O)c1 (stereo not given) ?
GPR7 antagonist: -13; OX1R antag-1: -11; TAAR1 antagonist: 49*; CHO parental Ca: -8; TAAR1 agonist: 22; OX1R antag-2: 19

How did COc1cc(CNC2CCCC2)cc(Cl)c1OCc1ccccc1F do in these assays?
GPR7 antagonist: 9; OX1R antag-1: 6; TAAR1 antagonist: 27; CHO parental Ca: 21; TAAR1 agonist: 39*; OX1R antag-2: 15

What do the screens show for `N#CCSc1nnc(Cc2cccc3ccccc23)n1C1CCCCC1`?
GPR7 antagonist: -2; OX1R antag-1: -13; TAAR1 antagonist: 5; CHO parental Ca: -16; TAAR1 agonist: 11; OX1R antag-2: 22

How did O=C(COC(=O)c1cc([N+](=O)[O-])ccc1Cl)NCCc1ccccc1 do in these assays?
OX1R antag-1: -18; TAAR1 antagonist: 3; CHO parental Ca: -6; TAAR1 agonist: 14; OX1R antag-2: 17

How did O=S(=O)(Nc1nc2ccccc2nc1Cl)c1ccccc1C(F)(F)F do in these assays?
GPR7 antagonist: -9; OX1R antag-1: -1; TAAR1 antagonist: -10; CHO parental Ca: 1; TAAR1 agonist: 6; OX1R antag-2: 16

Results for O=C(N/N=C/c1c[nH]c2ccc(Br)cc12)c1ccc2c(c1)OCO2 ?
GPR7 antagonist: 15; OX1R antag-1: 0; TAAR1 antagonist: 6; CHO parental Ca: -9; TAAR1 agonist: 2; OX1R antag-2: 69*

What do the screens show for `COc1cccc(CC(NC(C)=O)C(=O)NC2CCN(C(=O)c3ccncc3)CC2)c1OC` (stereo not given)?
GPR7 antagonist: -9; TAAR1 antagonist: 13; TAAR1 agonist: 3

What do the screens show for `CCCN(CC(=O)Nc1cc(Cl)ccc1Cl)C(=O)/C=C/c1cc(OC)ccc1OC`?
OX1R antag-1: 32; TAAR1 antagonist: 26; CHO parental Ca: -19; TAAR1 agonist: 12; OX1R antag-2: 43*

What do the screens show for `O=C(NCc1ccccc1)C(c1ccco1)N1CCN(CCN2CCOCC2)CC1` (stereo not given)?
TAAR1 antagonist: -13; TAAR1 agonist: 1

What do the screens show for `O=C(N/N=C/c1c[nH]c2ccccc12)c1ccc2c(c1)OCCO2`?
GPR7 antagonist: -1; OX1R antag-1: -11; TAAR1 antagonist: -8; CHO parental Ca: -7; TAAR1 agonist: 1; OX1R antag-2: 13

Results for CCOc1ccc(NC(=NCc2ccc3c(c2)OCO3)SC2CC(=O)N(c3ccc(C(=O)O)cc3)C2=O)cc1 (stereo not given) ?
GPR7 antagonist: -7; OX1R antag-1: 51*; TAAR1 antagonist: -9; CHO parental Ca: 38*; TAAR1 agonist: 7; OX1R antag-2: 27

How did Cc1ccccc1-c1cccc2[nH]c3c(c12)CCN1C(=O)[C@H]2[C@H](C)ON(C)[C@H]2C[C@@H]31 do in these assays?
TAAR1 antagonist: 18; TAAR1 agonist: 10

How did CC(=O)c1sc(NC(=O)C2CCCN2S(=O)(=O)c2ccccc2F)nc1C (stereo not given) do in these assays?
OX1R antag-1: 37; TAAR1 antagonist: -6; CHO parental Ca: -18; TAAR1 agonist: 2; OX1R antag-2: 37*

What do the screens show for `COc1cccc(NC(=O)CN(C)C(=O)c2ccccc2OCC(=O)Nc2cccc(C(F)(F)F)c2)c1`?
OX1R antag-1: -11; TAAR1 antagonist: 48; CHO parental Ca: -21; TAAR1 agonist: 15; OX1R antag-2: 41

How did NC(=O)c1ncn([C@@H]2O[C@H](C(=O)Nc3ccc(C(=O)N4CCCCC4)cc3)[C@@H](O)[C@H]2O)n1 do in these assays?
TAAR1 antagonist: -33; TAAR1 agonist: 1

What do the screens show for `O=C1CCCC/C=C\C[C@H](CC(=O)N(CCO)Cc2ccccc2)C(=O)NC[C@H](c2ccccc2)O1`?
OX1R antag-1: -13; TAAR1 antagonist: -5; CHO parental Ca: -6; TAAR1 agonist: 4; OX1R antag-2: 9

Results for O=C(C1CCCN(S(=O)(=O)c2cccc3cccnc23)C1)N1CCc2ccccc21 (stereo not given) ?
GPR7 antagonist: -6; OX1R antag-1: 10; TAAR1 antagonist: 44; CHO parental Ca: 2; TAAR1 agonist: 6; OX1R antag-2: 70*

What do the screens show for `O=C(COC(=O)/C=C/c1ccc(F)cc1)NCC1CCCO1` (stereo not given)?
OX1R antag-1: -5; TAAR1 antagonist: -26; CHO parental Ca: -4; TAAR1 agonist: 4; OX1R antag-2: 4

Results for CN(C)S(=O)(=O)c1cccc(NC(=O)CSc2nc3ccccc3[nH]2)c1 ?
GPR7 antagonist: -14; OX1R antag-1: -3; TAAR1 antagonist: 10; CHO parental Ca: -3; TAAR1 agonist: 10; OX1R antag-2: 26

What do the screens show for `Cc1cc(C)c(NC(=O)CSc2nnc(Cc3cccn3C)n2-c2ccc(F)cc2)c(C)c1`?
GPR7 antagonist: 12; OX1R antag-1: -8; TAAR1 antagonist: -27; CHO parental Ca: -18; TAAR1 agonist: 5; OX1R antag-2: 60*

What do the screens show for `CC(OC(=O)c1ccc2ccccc2c1)C(=O)N(C)Cc1ccccc1` (stereo not given)?
OX1R antag-1: 17; TAAR1 antagonist: 18; CHO parental Ca: -24; TAAR1 agonist: 10; OX1R antag-2: 38*
